Laboratory results reported in paper PMC3397136 (Amino Acids, 2011).
Several values for one entry are separate records, joined by “and”; a condition that tells them apart may be missing. Equal entries are not always repeated. Where two headings read alike, the source gives them in different places. Positions of bridges follow the written chain, without caps; N, C: chain ends. No end group written: not given here.

Columns and labels:
[1] = test system: strips of rat uterus; format: cell-based; settings: for anti-oxytocic potency, times less potent than the mother compound III: in vitro uterus test
Summary of the method: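 Wistar rats were brought into estrus by estrogen injection 48 h before use. After decapitation, uterine horns were cut longitudinally and mounted in an organ bath without Mg2+, and isometric contraction height was recorded. Oxytocin standard, with or without test compound, or test compound alone was dosed cumulatively in doubling concentrations at 1 min intervals until maximal response. Results are agonist IU/mg or antagonist pA2, using uteri from 3–5 rats, mean ± SEM.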

[2] = test system: arterial blood pressure (pressor response to AVP); assay: vasopressor test in phenoxybenzamine-treated male rats under urethane anesthesia; format: in vivo, rat; settings: for Pressor IU/mg or pA2 (0 = no activity): 0 means no activity up to the dose of 0.15 mg/kg of experimental animal; for pressor activity (in words) / Pressor pA2 (antagonist): rat; for pressor activity (in words): in vivo; for Pressor pA2 (antagonist): i.v., antagonist 1 min before AVP
Summary of the method: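 Male Wistar rats were pretreated with phenoxybenzamine and anesthetized with urethane, and arterial blood pressure was recorded. AVP standard was given as single femoral-vein injections to build dose–response curves with and without antagonist, which was given 1 min earlier. Results are IU/mg for agonists or pA2 for antagonists, with distribution volume taken as 67 ml/kg. Inactivity means no response up to 0.15 mg/kg. 3–5 experiments, mean ± SEM.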

[3] = test system: conscious male rats (antidiuresis); assay: antidiuretic test on conscious male rats; format: in vivo, rat; settings: for Antidiuretic IU/mg: single value given, no level given; for Antidiuretic IU/mg (200 min): level t1/2 200 min (in parentheses); for Antidiuretic IU/mg (200 min) / Antidiuretic IU/mg 60 min: s.c., AVP taken as 465 IU/mg; for Antidiuretic IU/mg 60 min: threshold level t1/2 60 min; for antidiuretic activity (in words): rat, in vivo
Summary of the method: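 Fasted (16 h) conscious male Wistar rats given a tap-water load of 4% body weight by stomach catheter. Test compound or saline was then injected s.c. (0.001–100 nmol/kg), and urine was collected for 5 h in metabolic cages. The half-excretion time t1/2 was plotted against dose. […] Groups were 4–5 rats, with 2–3 independent days per dose.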

[4] = test system: conscious male rats (antidiuresis); settings: cited from earlier work; for Antidiuretic IU/mg (200 min): 200 min level; for Antidiuretic IU/mg 60 min: threshold level 60 min; for Antidiuretic IU/mg: single value, ref Lebl (1987)
[5] = test system: arterial blood pressure (pressor response to AVP); settings: cited from earlier work
[6] = test system: strips of rat uterus; settings: cited from earlier work
[7] = rat uterus strips, no Mg2+, average ± SEM, n = 3–5
[8] = ref Melin et al. (1986), Manning et al. (1995)

## Aba[cis-Apc^2,Val^4]AVP [XI]
[1]
  anti-oxytocic potency, times less potent than the mother compound III: ~10 times
[2]
  Pressor IU/mg or pA2 (0 = no activity): 0
  pressor activity (in words): eliminated its effect on blood pressure
[3]
  Antidiuretic IU/mg: 0 IU/mg

## Aca[cis-Apc^2,Val^4]AVP [VIII]
[2]
  Pressor IU/mg or pA2 (0 = no activity): 0
  pressor activity (in words): eliminated its effect on blood pressure
[3]
  Antidiuretic IU/mg (200 min): < 0.5 IU/mg
  Antidiuretic IU/mg 60 min: < 0.01 IU/mg

## Hba[cis-Apc^2,Val^4]AVP [X]
[1]
  anti-oxytocic potency, times less potent than the mother compound III: about 4 times
[3]
  Antidiuretic IU/mg (200 min): < 0.5 IU/mg
  Antidiuretic IU/mg 60 min: < 0.01 IU/mg

## [Acc^2,Val^4]AVP
[4]; ref Kowalczyk et al. (2004)
  Antidiuretic IU/mg (200 min): 23,000 IU/mg
  Antidiuretic IU/mg 60 min: 2,300 IU/mg
[5]; ref Kowalczyk et al. (2004)
  Pressor IU/mg: 0.9 ± 0.30 IU/mg
[6]; ref Kowalczyk et al. (2004)
  Uterotonic in vitro no Mg2+ pA2: pA2 = 6.9

## [Acc^2]AVP
[4]; ref Jastrzębska et al. (2003)
  Antidiuretic IU/mg (200 min): ~9,300 IU/mg
  Antidiuretic IU/mg 60 min: 750–900 IU/mg
[5]; ref Jastrzębska et al. (2003)
  Pressor IU/mg: 56.6 IU/mg
[6]; ref Jastrzębska et al. (2003)
  Uterotonic in vitro no Mg2+ pA2: pA2 ~ 5.6

## [Cpa^1,Acc^2]AVP
[6]; ref Jastrzębska et al. (2003)
  Uterotonic in vitro no Mg2+ pA2: 7.33

## [Cpa^1,cis-Apc^2]AVP [VII]
[1]; [7]
  Uterotonic in vitro no Mg2+ pA2 (anti-oxytocic): pA2 = 7.85 + 0.14
[2]
  Pressor pA2 (antagonist): pA2 ~ 6.2
  pressor activity (in words): weak and low antagonistic activity
[3]
  Antidiuretic IU/mg (200 min): 1 IU/mg
  antidiuretic activity (in words): negligible
  Antidiuretic IU/mg 60 min: 0.05 IU/mg

## [Cpa^1,cis-Apc^2]OT [XIV]
[1]; [7]
  Uterotonic in vitro no Mg2+ pA2 (anti-oxytocic): pA2 = 7.97 + 0.24
[2]
  Pressor pA2 (antagonist): pA2 ~ 6.73

## [Mpa^1,Acc^2]AVP
[4]; ref Kowalczyk et al. (2004)
  Antidiuretic IU/mg (200 min): 50,000 IU/mg
  Antidiuretic IU/mg 60 min: 4,500 IU/mg
[5]; ref Kowalczyk et al. (2004)
  Pressor IU/mg: 17.2 ± 0.8 IU/mg
[6]; ref Kowalczyk et al. (2004)
  Uterotonic in vitro no Mg2+ pA2: ~5.6
[6]; value in parentheses, ref Kowalczyk et al. (2004)
  Uterotonic in vitro no Mg2+ IU/mg: 0.7 IU/mg

## [Mpa^1,cis-Apc^2,D-Arg^8]VP [VI]
[2]
  Pressor pA2 (antagonist): pA2 ~ 7.1
[3]
  Antidiuretic IU/mg (200 min): 1,000 IU/mg
  Antidiuretic IU/mg 60 min: 5 IU/mg

## [Mpa^1,cis-Apc^2]OT [XIII]
[1]; [7]
  Uterotonic in vitro no Mg2+ pA2 (anti-oxytocic): pA2 = 8.11 + 0.18
[1]; rat uterus strips, no Mg2+, average ± SEM, n = 3–5, listed as [Mpa^1,cis-Apc^2]OT
  Uterotonic in vitro no Mg2+ pA2 (anti-oxytocic): 8.11
[2]
  Pressor pA2 (antagonist): pA2 ~ 6.0
[3]
  antidiuretic activity (in words): inactive
  Antidiuretic IU/mg: 0 IU/mg

## [Mpa^1]OT
[4]
  Antidiuretic IU/mg: 19 IU/mg
[5]; ref Lebl (1987)
  Pressor IU/mg: 1.44 IU/mg
[6]; ref Lebl (1987)
  Uterotonic in vitro no Mg2+ IU/mg: 803 IU/mg

## [cis-Apc^2,D-Arg^8]VP
[2]
  Pressor pA2 (antagonist): pA2 ~ 7.1
[3]
  Antidiuretic IU/mg (200 min): 200 IU/mg
  antidiuretic activity (in words): negligible
  Antidiuretic IU/mg 60 min: 1 IU/mg
[3]; t1/2 level of 200 min
  antidiuretic potency relative to AVP: about 43%

## [cis-Apc^2]OT [XII]
[1]; [7]
  Uterotonic in vitro no Mg2+ pA2 (anti-oxytocic): pA2 = 7.89 + 0.07
[2]
  Pressor pA2 (antagonist): pA2 ~ 5.75
  pressor activity (in words): weak

## arginine vasopressin (CYFQNCPRG-NH2; disulfide 1-6; UniProt P01185 20-28, looked up) [AVP]
[4]
  Antidiuretic IU/mg: 465 IU/mg
[5]; ref Lebl (1987)
  Pressor IU/mg: 412 IU/mg
[6]; ref Lebl (1987)
  Uterotonic in vitro no Mg2+ IU/mg: 17 IU/mg

## d[D-Tyr(Et)^2,Thr^4]OVT [Atosiban]
[4]; [8]
  Antidiuretic pA2: pA2 = 5.9
[5]; [8]
  Pressor pA2: pA2 = 6.14 ± 0.02
[6]; [8]
  Uterotonic in vitro no Mg2+ pA2: 7.71 and 7.71 ± 0.05

## oxytocin [OT]
[4]
  Antidiuretic IU/mg: 5 IU/mg
[5]; ref Lebl (1987)
  Pressor IU/mg: 5 IU/mg
[6]; ref Lebl (1987)
  Uterotonic in vitro no Mg2+ IU/mg: 450 IU/mg

## t-Bba[cis-Apc^2,Val^4]AVP [IX]
[1]; [7]
  Uterotonic in vitro no Mg2+ IU/mg (agonist): 10.1 ± 3.8 IU/mg and 10.1 + 3.8 IU/mg
[2]
  Pressor IU/mg or pA2 (0 = no activity): 0
  pressor activity (in words): eliminated its effect on blood pressure
[3]
  Antidiuretic IU/mg (200 min): < 0.5 IU/mg
  Antidiuretic IU/mg 60 min: < 0.01 IU/mg
